Sampled rows, rich in hits. Any-hit rate of the full collection: about 1.4%.
FXIa inh = blocks human coagulation factor XIa protease activity; purified FXIa, Boc-Glu-Ala-Arg-AMC fluorogenic substrate; AID 798; 220,000 compounds, 0.14% hits; inhibition, % at 5 µM; P03951;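 active = inhibition of at least 40%; inactive = inhibition below 40%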;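 also: fluorescence of freed AMC excited at 355 nm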
KLK5 inh = inhibitors of human kallikrein 5. Q9Y337. recombinant hK5, fluorogenic AMC substrate cleavage. inhibition, % at 5 µM. 210,000 compounds, 0.59% hits. AID 873;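 active = inhibition of 40% or more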
Target sequence (Q9Y337 67-293 limits assumed): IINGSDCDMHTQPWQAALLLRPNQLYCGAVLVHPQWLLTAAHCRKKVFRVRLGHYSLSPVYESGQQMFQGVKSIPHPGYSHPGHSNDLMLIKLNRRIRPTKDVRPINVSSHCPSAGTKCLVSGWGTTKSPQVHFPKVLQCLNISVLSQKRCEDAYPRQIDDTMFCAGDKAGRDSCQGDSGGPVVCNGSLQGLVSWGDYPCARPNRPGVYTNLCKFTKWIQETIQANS
FXIIa inh 1536 = blocks human coagulation factor XIIa protease activity; 220,000 compounds, 0.3% hits; purified FXIIa, Boc-QGR-AMC fluorogenic substrate, 2 h; P00748; inhibition, % at 5 µM; in the data active = inhibition above about 40%
m-calpain inh = calpain II (pig) inhibition; purified calpain II, fluorogenic peptide substrate, 30 min; inhibition, % at 16 µM; 220,000 compounds, 0.37% hits; AID 1236;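 active = inhibition above about 50%, limit read from the data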
Thrombin inh = thrombin (human) inhibition | alpha-thrombin, Boc-VPR-AMC fluorogenic substrate cleavage | inhibition, % at 5 µM | 220,000 compounds, 0.26% hits;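 active = inhibition at or above 40%; inactive = inhibition below 40%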
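Material: human alpha-thrombin protein; Also added: Boc-VPR-AMC substrate, 15 µM final; Timing: enzyme reaction carried out at room temperature; Signal: fluorescence, ex 355 nm, em 460 nm; Measure: % inhibition of thrombin; Controls: enzyme without compound as high, wells lacking enzyme as low.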
Hits are given with their value.

`CC1C(Br)C(=O)NC(=O)N1Cc1ccccc1` (configuration not stated) gave FXIa inh inactive, KLK5 inh inactive, FXIIa inh 1536 inactive, m-calpain inh inactive and Thrombin inh inactive.
For CCOC(=O)N1CCN(C(=O)c2ccc(NC(=O)CC)cc2)CC1 the results were FXIa inh inactive, KLK5 inh inactive, FXIIa inh 1536 inactive, m-calpain inh inactive and Thrombin inh inactive.
CC1CCCN(c2nc3ccsc3c(=O)s2)C1 (configuration not stated) was read as FXIa inh inactive, KLK5 inh inactive, FXIIa inh 1536 inactive, m-calpain inh inactive and Thrombin inh inactive.
`Cc1cc(C)n(C(=O)/C(C#N)=C/N(C)C)n1` gave FXIa inh inactive, KLK5 inh inactive, FXIIa inh 1536 inactive, m-calpain inh inactive and Thrombin inh inactive.
Screening C/C(=N\N=C1\NC(=O)C(CC(=O)Nc2ccc(C)c(Cl)c2)S1)C(C)C (configuration not stated) returned FXIa inh inactive, KLK5 inh inactive, FXIIa inh 1536 inactive, m-calpain inh inactive and Thrombin inh inactive.
C=C(C)CNC(=S)N/N=C/c1c(F)cccc1F was read as FXIa inh inactive, KLK5 inh inactive, FXIIa inh 1536 inactive, m-calpain inh 57.0 and Thrombin inh inactive.
`CC(C)c1ccc(C(=O)NC(=S)NCc2cccnc2)cc1` gave FXIa inh inactive, KLK5 inh inactive, FXIIa inh 1536 inactive, m-calpain inh 52.6 and Thrombin inh inactive.
`CS(=O)(=O)c1nc(-c2ccc(Br)cc2)n[nH]1` gave FXIa inh inactive, KLK5 inh inactive, FXIIa inh 1536 98.1, m-calpain inh inactive and Thrombin inh inactive.
Screening COCCN=c1scc(-c2cccs2)n1/N=C/c1ccc(O)c(O)c1O returned FXIa inh inactive, KLK5 inh inactive, FXIIa inh 1536 inactive, m-calpain inh 65 and Thrombin inh inactive.
For Fc1ccccc1N1CCN(Cc2nc(-c3ccc(Cl)cc3Cl)no2)CC1 the results were FXIa inh inactive, KLK5 inh 56, FXIIa inh 1536 inactive, m-calpain inh inactive and Thrombin inh inactive.
`Cc1n[nH]c(C)c1CCC(=O)N/N=C/c1c[nH]c2ccccc12` gave FXIa inh 48.0, KLK5 inh 57.7, FXIIa inh 1536 inactive, m-calpain inh inactive and Thrombin inh inactive.
CC(C)(C)NC(=O)COC(=O)c1ccc(Cl)c(S(N)(=O)=O)c1 was read as FXIa inh inactive, KLK5 inh inactive, FXIIa inh 1536 inactive and m-calpain inh inactive.
Screening CCOC(=O)C1CCCN(C(=O)c2cc3ncc(Br)cn3n2)C1 (configuration not stated) returned FXIa inh inactive, KLK5 inh 47.6, FXIIa inh 1536 inactive, m-calpain inh inactive and Thrombin inh inactive.
For O=C(NCc1cccnc1)c1ccc2c(=O)n(CCCN3CCCC3=O)c(=S)[nH]c2c1 the results were FXIa inh inactive, KLK5 inh inactive, FXIIa inh 1536 inactive, m-calpain inh 84 and Thrombin inh inactive.
`Cc1cccc(NC(=O)CN2C(=O)N/C(=C/c3cc(C)n(-c4cccnc4)c3C)C2=O)c1` gave FXIa inh inactive, KLK5 inh inactive, FXIIa inh 1536 inactive, m-calpain inh 51 and Thrombin inh inactive.
Screening Cc1ccc(NCC(=O)N/N=C/c2c[nH]c3ccccc23)cc1 returned FXIa inh inactive, KLK5 inh inactive, FXIIa inh 1536 inactive, m-calpain inh 70.0 and Thrombin inh inactive.
Screening CCc1cc(=O)oc2cc3occ(-c4ccc(OC)c(F)c4)c3cc12 returned FXIa inh inactive, KLK5 inh inactive, FXIIa inh 1536 inactive, m-calpain inh inactive and Thrombin inh inactive.
CCOC(=O)N1CCN(C(=O)c2ccc(NS(C)(=O)=O)cc2)CC1 was read as FXIa inh inactive, KLK5 inh inactive, FXIIa inh 1536 inactive, m-calpain inh 50.3 and Thrombin inh inactive.
CCOC(=O)c1c(NC(=O)CSc2nnc(C)o2)sc(C)c1C was read as FXIa inh inactive, KLK5 inh inactive, FXIIa inh 1536 inactive, m-calpain inh inactive and Thrombin inh inactive.
For CC(=O)Nc1nnc(SCc2ccc(F)cc2)s1 the results were FXIa inh inactive, KLK5 inh 56, FXIIa inh 1536 inactive, m-calpain inh inactive and Thrombin inh inactive.
For COc1ccc(OC)c(-n2c(SCC(=O)NCc3ccco3)nnc2-c2c[nH]c3ccccc23)c1 the results were FXIa inh inactive, KLK5 inh inactive, FXIIa inh 1536 inactive, m-calpain inh inactive and Thrombin inh inactive.
For COc1ccc(C(=O)NCc2nnc(SC)n2Cc2ccccc2)cc1 the results were FXIa inh inactive, KLK5 inh inactive, FXIIa inh 1536 inactive, m-calpain inh inactive and Thrombin inh inactive.
For CC(=O)Nc1ccc(NC(=S)NC(=O)/C=C/c2ccc(Cl)cc2)cc1 the results were FXIa inh inactive, KLK5 inh inactive, FXIIa inh 1536 inactive, m-calpain inh inactive and Thrombin inh inactive.
Screening C=CCNC(=O)CN(c1ccc(F)cc1)S(=O)(=O)c1ccc(OC)cc1 returned FXIa inh inactive, KLK5 inh inactive, FXIIa inh 1536 54, m-calpain inh inactive and Thrombin inh inactive.
For CC(C)(OC1OC(CO)C(O)C(O)C1O)[C@H]1Oc2ccc3ccc(=O)oc3c2[C@H]1O (some centres not stated) the results were FXIa inh inactive, KLK5 inh inactive, FXIIa inh 1536 inactive, m-calpain inh inactive and Thrombin inh inactive.
COc1cc2nc(=S)n3[nH]c(COc4ccccc4C)nc3c2cc1OC was read as FXIa inh inactive, KLK5 inh 45, FXIIa inh 1536 inactive, m-calpain inh inactive and Thrombin inh inactive.
Screening COc1ccc(-c2cc(C(F)F)n3ncc(C(=O)N4CCc5ccccc54)c3n2)cc1 returned FXIa inh inactive, KLK5 inh inactive, FXIIa inh 1536 inactive, m-calpain inh inactive and Thrombin inh inactive.
O=C1CS/C(=N/N=C/c2ccccc2)N1Cc1ccco1 was read as FXIa inh inactive, KLK5 inh inactive, FXIIa inh 1536 inactive, m-calpain inh inactive and Thrombin inh inactive.
Screening Cc1ccc(OCc2nnc(SCC(=O)Nc3ncc(C)s3)o2)cc1 returned FXIa inh inactive, KLK5 inh inactive, FXIIa inh 1536 inactive, m-calpain inh inactive and Thrombin inh inactive.
Screening CN(c1ccccc1C(=O)N1CCCC1)S(C)(=O)=O returned FXIa inh inactive, KLK5 inh inactive, FXIIa inh 1536 inactive, m-calpain inh inactive and Thrombin inh inactive.
COc1ccc(C)cc1NC(=O)NCc1ccccc1F was read as FXIa inh inactive, KLK5 inh inactive, FXIIa inh 1536 inactive, m-calpain inh inactive and Thrombin inh inactive.
O=C(Cn1nnc(-c2ccccc2)n1)OCc1csc(-c2ccccc2)n1 was read as FXIa inh inactive, KLK5 inh inactive, FXIIa inh 1536 49, m-calpain inh inactive and Thrombin inh inactive.
For Cc1ccc(NC(=O)N(CCC#N)Cc2ccccc2)cc1 the results were FXIa inh inactive, KLK5 inh inactive, FXIIa inh 1536 inactive, m-calpain inh inactive and Thrombin inh inactive.
`O=C(Nc1cccc(S(=O)(=O)N2CCOCC2)c1)c1ccc2c(=O)n3c(nc2c1)CCCCC3` gave FXIa inh inactive, KLK5 inh inactive, FXIIa inh 1536 inactive, m-calpain inh inactive and Thrombin inh inactive.

Source: PubChem (several laboratories)
